# In PMC12398706 (ACS chemical neuroscience, 2025):
# Structures can show the parent of a compound that is named as a salt. Where two headings read alike, the source gives them in different places.
# What was measured:
# SERT [1] = target: T1, SERT (Homo sapiens, UniProt P31645); settings: cocaine 10 μM; value taken from a previous report; cited from earlier work
# SERT [2] = target: T1, SERT; assay type: cell-based
# SERT [3] = target: T1, SERT; assay: SERT efflux assay; assay type: cell-based; settings: for SERT efflux, single concentration: 10 μM, normalized to vehicle (0.1% DMSO = 0%) and 100 μM PCA = 100%
# In short: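 hSERT-N1-pEYFP transfected (0.1 μg/well) into HEK293T cells (DMEM, 10% FBS) at seeding, 24 h before assay. In HBSS with 2 mM MgCl2, 2 mM CaCl2 and 5 mM HEPES at 37 °C, cells were loaded with 40 nM [3H]5-HT for 20 min, washed, then exposed 20 min to test compound (final 10 μM–1 nM, 0.1% DMSO). After washing and NaOH lysis, retained radioactivity was scintillation-counted. EC50/Span came from three-parameter log(agonist)-response fits.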
# SERT-PG^601,602AA = SERT-PG^601,602AA (Homo sapiens, UniProt P31645, G602A/P601A); assay: SERT pharmacochaperoning assay; assay type: cell-based; settings: 20 μM, 24 h; normalized to vehicle (0.2% DMSO = 0%) and 20 μM noribogaine = 100%
# In short: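 HEK293T cells (DMEM, 10% FBS) were transfected at seeding with the misfolding SERT-PG601,602AA plasmid (0.1 μg/well) and kept overnight at 37 °C, 5% CO2. They were then exposed 24 h to test compound at a final 20 μM (0.2% DMSO) in fresh medium. Four 10-min washes with supplemented HBSS preceded 10-min uptake of 40 nM [3H]5-HT. Cells were washed, lysed in 10 mM NaOH and scintillation-counted.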
# SERT [4] = target: T1, SERT; assay: NIMH PDSP radioligand binding, SERT; settings: 10 μM; N = 1 in quadruplicate
# 5-HT3 receptors = target: T2, 5-HT3 receptors (Homo sapiens, UniProt P46098); assay: NIMH PDSP radioligand binding, 5-HT3; settings: 10 μM; N = 1 in quadruplicate
# T2 sequence (P46098 24-478): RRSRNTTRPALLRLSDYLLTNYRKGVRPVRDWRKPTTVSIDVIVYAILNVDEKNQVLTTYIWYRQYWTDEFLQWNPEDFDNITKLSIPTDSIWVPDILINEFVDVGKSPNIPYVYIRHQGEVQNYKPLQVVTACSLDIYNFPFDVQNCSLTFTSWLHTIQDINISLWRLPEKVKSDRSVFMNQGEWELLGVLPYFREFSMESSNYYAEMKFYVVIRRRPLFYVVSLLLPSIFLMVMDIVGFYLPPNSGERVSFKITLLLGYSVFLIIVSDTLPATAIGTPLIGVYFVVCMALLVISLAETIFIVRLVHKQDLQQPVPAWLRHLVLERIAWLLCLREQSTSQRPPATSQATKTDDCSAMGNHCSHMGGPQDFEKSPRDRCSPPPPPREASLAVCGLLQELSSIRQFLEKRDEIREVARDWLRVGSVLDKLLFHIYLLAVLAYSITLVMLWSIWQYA
# In short: (§1)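 Outsourced screen run by the NIMH Psychoactive Drug Screening Program across a broad target panel. Test compound at 10 μM; read-out was % inhibition of binding of a radiolabelled ligand specific to each target. Single experiment (N = 1) run in quadruplicate, with the averaged value reported.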
# sigma 1 = assay: NIMH PDSP radioligand binding, sigma 1; settings: 10 μM; N = 1 in quadruplicate
# In short: as §1
# sigma 2 = assay: NIMH PDSP radioligand binding, sigma 2; settings: 10 μM; N = 1 in quadruplicate
# In short: as §1
# DAT = DAT (Homo sapiens, UniProt Q01959); assay: NIMH PDSP radioligand binding, DAT; settings: 10 μM; N = 1 in quadruplicate
# In short: as §1
# NET = NET (Homo sapiens, UniProt P23975); assay: NIMH PDSP radioligand binding, NET; settings: 10 μM; N = 1 in quadruplicate
# In short: as §1
# H1 = H1 (Homo sapiens, UniProt P35367); assay: NIMH PDSP radioligand binding, H1; settings: 10 μM; N = 1 in quadruplicate
# In short: as §1
# 5-HT2B = 5-HT2B (Homo sapiens, UniProt P41595); assay: NIMH PDSP radioligand binding, 5-HT2B; settings: 10 μM; N = 1 in quadruplicate
# In short: as §1
# adrenergic receptors = assay: NIMH PDSP radioligand binding, adrenergic receptors; settings: 10 μM; N = 1 in quadruplicate
# In short: as §1
# SERT [5] = target: T1, SERT; settings: cited from earlier work
# serotonin uptake = settings: cited from earlier work
# SERT [6] = target: T1, SERT; settings: cited from earlier work; remark: listed apart in the source
# [7] = concentration-response, compared to UCD0184
# Sequence of DAT (Q01959 whole entry, species assumed): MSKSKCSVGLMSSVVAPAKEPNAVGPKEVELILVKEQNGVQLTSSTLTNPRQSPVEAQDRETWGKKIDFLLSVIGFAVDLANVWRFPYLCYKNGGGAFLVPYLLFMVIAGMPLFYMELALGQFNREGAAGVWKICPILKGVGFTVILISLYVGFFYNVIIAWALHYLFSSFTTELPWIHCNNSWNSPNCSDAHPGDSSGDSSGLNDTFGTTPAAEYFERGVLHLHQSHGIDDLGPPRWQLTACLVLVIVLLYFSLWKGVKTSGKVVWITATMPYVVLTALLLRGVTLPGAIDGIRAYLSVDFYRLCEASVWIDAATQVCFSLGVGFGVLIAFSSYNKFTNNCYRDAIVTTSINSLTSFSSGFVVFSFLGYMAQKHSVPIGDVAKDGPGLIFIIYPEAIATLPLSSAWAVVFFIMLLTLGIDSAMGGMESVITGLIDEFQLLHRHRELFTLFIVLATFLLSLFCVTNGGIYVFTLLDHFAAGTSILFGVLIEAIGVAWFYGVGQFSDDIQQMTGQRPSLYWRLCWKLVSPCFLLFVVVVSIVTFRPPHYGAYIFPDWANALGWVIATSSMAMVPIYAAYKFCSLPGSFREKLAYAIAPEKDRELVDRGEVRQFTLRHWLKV
# Sequence of NET (P23975 whole entry): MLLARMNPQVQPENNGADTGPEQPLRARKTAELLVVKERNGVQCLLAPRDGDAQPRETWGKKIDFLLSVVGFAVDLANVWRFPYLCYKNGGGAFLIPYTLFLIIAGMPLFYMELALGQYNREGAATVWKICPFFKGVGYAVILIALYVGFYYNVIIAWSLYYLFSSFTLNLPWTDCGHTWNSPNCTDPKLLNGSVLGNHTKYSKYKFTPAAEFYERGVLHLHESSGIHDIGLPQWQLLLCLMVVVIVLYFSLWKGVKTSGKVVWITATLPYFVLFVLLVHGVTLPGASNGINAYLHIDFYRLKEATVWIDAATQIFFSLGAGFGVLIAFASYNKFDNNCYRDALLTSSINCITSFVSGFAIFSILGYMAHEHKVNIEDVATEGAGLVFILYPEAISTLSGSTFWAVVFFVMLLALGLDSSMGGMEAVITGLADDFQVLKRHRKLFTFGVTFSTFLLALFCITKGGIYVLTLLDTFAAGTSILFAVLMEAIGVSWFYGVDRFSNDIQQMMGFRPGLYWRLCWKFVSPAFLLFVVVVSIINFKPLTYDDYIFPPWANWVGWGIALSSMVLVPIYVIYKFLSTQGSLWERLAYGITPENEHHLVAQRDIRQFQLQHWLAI
# Sequence of H1 (P35367 whole entry): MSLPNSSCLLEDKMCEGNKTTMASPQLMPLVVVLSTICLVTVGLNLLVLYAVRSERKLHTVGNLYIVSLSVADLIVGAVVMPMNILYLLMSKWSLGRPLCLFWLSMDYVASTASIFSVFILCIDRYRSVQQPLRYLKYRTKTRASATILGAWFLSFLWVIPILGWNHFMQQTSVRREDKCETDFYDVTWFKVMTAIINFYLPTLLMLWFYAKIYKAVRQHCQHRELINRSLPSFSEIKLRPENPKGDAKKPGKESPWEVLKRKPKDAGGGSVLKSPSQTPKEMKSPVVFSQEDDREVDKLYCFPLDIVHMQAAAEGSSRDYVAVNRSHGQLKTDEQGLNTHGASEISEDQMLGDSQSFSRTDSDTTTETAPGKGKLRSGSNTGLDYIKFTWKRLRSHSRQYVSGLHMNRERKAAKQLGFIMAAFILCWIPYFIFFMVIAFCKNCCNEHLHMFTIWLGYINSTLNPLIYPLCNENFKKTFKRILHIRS
# Sequence of 5-HT2B (P41595 whole entry, species assumed): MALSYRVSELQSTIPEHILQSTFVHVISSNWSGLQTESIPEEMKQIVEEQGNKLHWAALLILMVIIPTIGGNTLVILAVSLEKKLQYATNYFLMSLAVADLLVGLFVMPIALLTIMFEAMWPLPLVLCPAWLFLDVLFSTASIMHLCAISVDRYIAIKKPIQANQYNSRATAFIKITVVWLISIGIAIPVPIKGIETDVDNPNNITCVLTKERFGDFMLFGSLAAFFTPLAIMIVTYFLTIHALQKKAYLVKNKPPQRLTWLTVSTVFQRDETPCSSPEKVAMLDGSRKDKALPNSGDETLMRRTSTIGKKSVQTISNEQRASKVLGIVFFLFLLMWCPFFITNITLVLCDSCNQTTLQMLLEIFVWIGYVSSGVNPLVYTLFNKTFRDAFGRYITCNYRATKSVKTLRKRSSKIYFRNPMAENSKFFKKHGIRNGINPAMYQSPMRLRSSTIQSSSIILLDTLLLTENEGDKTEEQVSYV
smiles,measurement,setting,value
"COC(=O)[C@H]1[C@@H](OC(=O)c2ccccc2)C[C@@H]2CC[C@H]1N2C [cocaine, (−)-cocaine hydrochloride]","SERT inhibition, single concentration",SERT [1],~ 50%
CN1C2C=C(c3c[nH]c4ccccc34)CC1CC2 (centres unmarked) [UCD0184],SERT inhibition Span (Emax),SERT [2],105%
same,"SERT inhibition, single concentration",SERT [2],near full inhibition
same,EC50,"SERT [2]; read-out: SERT inhibition EC50, concentration-response, HEK293T",1100 nM
same,"SERT efflux, single concentration",SERT [3]; HEK293T,appreciable 5-HT efflux
same,type of serotonin releasing agent (SRA): full or partial,SERT [3]; SERT-transfected HEK293T cells,full
same,SERT efflux Span (Emax),"SERT [3]; concentration-response, normalized to vehicle 0% and 100 μM PCA 100%",75.1%
same,EC50,"SERT [3]; read-out: SERT efflux EC50, concentration-response, HEK293T",582 nM
same,SERT pharmacochaperoning efficacy compared to noribogaine,"SERT-PG^601,602AA",did not act as a SERT pharmacochaperone
same,% inhibition of radioligand binding at SERT (in words),SERT [4],substantial binding
same,% inhibition of radioligand binding at 5-HT3 (in words),5-HT3 receptors,high affinity
same,% inhibition of radioligand binding at sigma 1 (in words),sigma 1,potent ligands
same,% inhibition of radioligand binding at sigma 2 (in words),sigma 2,potent ligands
same,% inhibition of radioligand binding at DAT (in words),DAT,potent ligands
same,% inhibition of radioligand binding at NET (in words),NET,potent ligands
same,% inhibition of radioligand binding at H1 (in words),H1,potent ligands
same,% inhibition of radioligand binding at 5-HT2B (in words),5-HT2B,potent ligands
same,% inhibition of radioligand binding at adrenergic receptors (in words),adrenergic receptors,potent ligands
same,selectivity for SERT over DAT,SERT [5],approximately 10 fold
same,selectivity for SERT over NET,SERT [5],~100 fold
CN1C2C=C(c3c[nH]c4ccc(F)cc34)CC1CC2 (centres unmarked) [UCD0093],SERT inhibition potency and efficacy (in words),SERT [2]; [7],drastically increased SERT inhibition potency
same,SERT efflux potency and efficacy (in words),SERT [3]; [7],minimal effect on SERT efflux
same,% inhibition of radioligand binding at SERT (in words),SERT [4],substantial binding
same,% inhibition of radioligand binding at 5-HT3 (in words),5-HT3 receptors,high affinity
same,% inhibition of radioligand binding at sigma 1 (in words),sigma 1,potent ligands
same,% inhibition of radioligand binding at sigma 2 (in words),sigma 2,potent ligands
same,% inhibition of radioligand binding at DAT (in words),DAT,potent ligands
same,% inhibition of radioligand binding at NET (in words),NET,potent ligands
same,% inhibition of radioligand binding at H1 (in words),H1,potent ligands
same,% inhibition of radioligand binding at 5-HT2B (in words),5-HT2B,potent ligands
same,% inhibition of radioligand binding at adrenergic receptors (in words),adrenergic receptors,potent ligands
CN1C2CCC1CC(OC(=O)c1ccccc1)C2 (centres unmarked) [tropacocaine],"SERT efflux, single concentration",SERT [3]; HEK293T,no effect
same,serotonin uptake inhibition activity relative to cocaine (in words),serotonin uptake,reduced activity relative to cocaine
same,SERT binding affinity relative to cocaine (in words),SERT [6],reduced activity relative to cocaine
"CN1[C@@H]2C[C@@H](OC(=O)[C@H](CO)c3ccccc3)C[C@H]1[C@@H]1O[C@@H]12 [scopolamine, scopolamine hydrobromide trihydrate, reference compound]","SERT inhibition, single concentration",SERT [2],meaningful levels of SERT inhibition
